Results on ten molecules are retold here after publication PMC9293711 (Acta Pharmaceutica Sinica. B, 2022).

For series [1], the system named is MCF-7/ADR cells. The series is classed as cell-based, human. The conditions noted are these: after 24 h pre-incubation with non-toxic concentration of the compound. The method in brief:
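Adr-resistant MCF-7/ADR cells were kept in RPMI 1640 with 10% FBS and 1000 ng/mL Adr. Cells were seeded at 5 × 10^3/well and pre-treated 24 h with the test compound at its highest non-toxic level (95% viability by 24 h CCK8 over 1.25–80 μmol/L). Adr (0–100 μmol/L) was then added for 24 h.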

Series [2] concerns the target T1, P-gp (Homo sapiens, UniProt P08183). The conditions noted are these: for Rmax: analyte binding capacity from steady-state fit; for pKd: Table 2, steady-state affinity model (1:1), reference FC SMALPs-MCF-7.
Series [3] deals with T1, P-gp. Description: biochemical. The conditions noted are these: Table 2, steady-state affinity model (1:1), reference FC SMALPs-MCF-7.
The target of series [4] is T1, P-gp. The conditions noted are these: SPR screening of 50 natural products, remarkable response values.
In series [5] the target is T1, P-gp. Nature of the series: Rh123 bidirectional transport experiment in MDCK-MDR1 cell monolayer. The series is classed as cell-based. The settings on record: MDCK-MDR1 cells, pre-incubation with the compound. The method in brief: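 MDCK cells transfected with MDR1 were grown in DMEM with 10% FBS, streptomycin and penicillin, then used as monolayers on Transwell plates. Rh123 served as the P-gp substrate. Apparent permeability was measured in both directions, apical→basolateral and basolateral→apical, with efflux rate (ER) derived from these, for treated versus control monolayers (mean ± SD, n = 3).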

pKd: −log10 of the molar value. Where two headings read alike, the source gives them in different places.

T1 sequence (P08183 whole entry): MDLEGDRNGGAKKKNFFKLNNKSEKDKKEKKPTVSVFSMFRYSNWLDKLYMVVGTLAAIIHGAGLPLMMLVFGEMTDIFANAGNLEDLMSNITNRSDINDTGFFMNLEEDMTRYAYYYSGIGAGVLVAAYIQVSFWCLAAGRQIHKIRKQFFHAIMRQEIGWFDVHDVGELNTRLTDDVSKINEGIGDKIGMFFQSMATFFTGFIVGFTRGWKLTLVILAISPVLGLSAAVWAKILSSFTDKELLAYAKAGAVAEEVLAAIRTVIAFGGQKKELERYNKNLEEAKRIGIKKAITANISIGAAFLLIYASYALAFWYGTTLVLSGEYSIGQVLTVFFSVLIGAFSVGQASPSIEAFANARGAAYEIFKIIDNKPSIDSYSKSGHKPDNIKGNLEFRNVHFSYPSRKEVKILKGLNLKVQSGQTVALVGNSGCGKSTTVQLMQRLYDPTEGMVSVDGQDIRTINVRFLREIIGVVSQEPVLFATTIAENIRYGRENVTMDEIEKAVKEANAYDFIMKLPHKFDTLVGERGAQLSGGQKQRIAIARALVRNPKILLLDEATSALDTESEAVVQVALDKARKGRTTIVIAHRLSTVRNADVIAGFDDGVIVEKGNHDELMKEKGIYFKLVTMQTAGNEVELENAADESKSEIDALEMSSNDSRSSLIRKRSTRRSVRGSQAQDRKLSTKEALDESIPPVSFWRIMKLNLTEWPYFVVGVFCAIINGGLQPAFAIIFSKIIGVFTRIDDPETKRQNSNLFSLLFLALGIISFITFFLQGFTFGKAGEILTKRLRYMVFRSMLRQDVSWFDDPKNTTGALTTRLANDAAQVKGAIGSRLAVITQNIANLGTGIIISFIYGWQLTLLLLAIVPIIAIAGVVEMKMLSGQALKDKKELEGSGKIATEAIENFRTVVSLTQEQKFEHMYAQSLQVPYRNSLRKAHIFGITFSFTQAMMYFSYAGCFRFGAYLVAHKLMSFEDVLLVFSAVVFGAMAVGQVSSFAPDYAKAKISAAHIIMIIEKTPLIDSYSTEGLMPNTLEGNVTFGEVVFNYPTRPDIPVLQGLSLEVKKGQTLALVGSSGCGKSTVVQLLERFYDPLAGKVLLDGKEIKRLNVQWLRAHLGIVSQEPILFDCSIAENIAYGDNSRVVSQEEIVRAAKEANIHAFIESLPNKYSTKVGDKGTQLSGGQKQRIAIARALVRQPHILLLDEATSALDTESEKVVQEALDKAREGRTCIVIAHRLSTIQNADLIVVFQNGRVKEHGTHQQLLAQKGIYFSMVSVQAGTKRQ

The term pKd denotes the Kd on a negative log10 scale, so that one unit is a factor of ten. Low readings indicate a high Kd, high ones a low Kd. Regarding `COc1cc(/C=C/C(=O)CC(=O)/C=C/c2ccc(O)c(OC)c2)ccc1O` [Curcumin], the “Sensitivity of MCF-7/ADR cells to Adr” value in series [1] is listed as “could not improve the sensitivity”. In addition, in series [2], the Rmax came out at 270.2 RU. The pKd in series [3] was 3.82.

For the molecule `COc1ccc2cc1Oc1ccc(cc1)C[C@H]1c3cc(c(OC)cc3CCN1C)Oc1c(O)c(OC)cc3c1[C@H](C2)N(C)CC3` [Fangchinoline], the “Sensitivity of MCF-7/ADR cells to Adr” value in series [1] is reported as “significantly increased”. Further, in series [2], the Rmax is 24.92 RU. Further, the “Screening outcome: target compound binding to P-gp” value (“Screening outcome … to P-gp” for short) in series [4] is “could bind to P-gp”. Besides, the pKd in series [3] is 3.94.

In series [2], `COc1ccc(-c2oc3c(CC=C(C)C)c(O)cc(O)c3c(=O)c2O)cc1` [Icaritin] had a pKd of 5.59 and an Rmax of 13.86 RU. In series [4], the “Screening outcome … to P-gp” value was “could bind to P-gp”.

On to `O=C(/C=C/c1ccc(O)cc1)c1ccc(O)cc1O` [Isoliquiritigenin], for which the “Sensitivity of MCF-7/ADR cells to Adr” value in series [1] was “could not improve the sensitivity”. The molecule also came in with an Rmax in series [2] of 114 RU. The molecule further had a pKd in series [3] of 3.59.

Turning to `O=c1cc(-c2ccc(O)c(O)c2)oc2cc(O)cc(O)c12` [Luteolin], in series [2], the Rmax came to 47.21 RU. In addition, the “Screening outcome … to P-gp” value in series [4] is “could bind to P-gp”. In series [3], this molecule gave a negative logarithm of the Kd (pKd) of 4.29.

As for `COc1cccc(O)c1-c1cc(=O)c2c(O)c(OC)c(OC)c(OC)c2o1` [Neobaicalein], the “Sensitivity of MCF-7/ADR cells to Adr” value in series [1] is recorded as “significantly increased”. In series [2], this molecule gave a pKd of 3.90 and an Rmax of 89.01 RU. The “Effect on ER of Rh123 / P-gp function (in words)” value in series [5] is on record as “significantly reduce the ER of Rh123”. Also, the “Screening outcome … to P-gp” value in series [4] was “could bind to P-gp”.

`C/C=C(/C)C(=O)O[C@H]1[C@@H](OC(C)=O)c2c(ccc3ccc(=O)oc23)OC1(C)C` [Praeruptorin A]: in series [2], the pKd was 5.14 and the Rmax was 2.618 RU. Further, in series [4], the “Screening outcome … to P-gp” value is “could bind to P-gp”.

Regarding `C/C=C(/C)C(=O)O[C@H]1c2c(ccc3ccc(=O)oc23)OC(C)(C)[C@H]1OC(=O)/C(C)=C\C` [Praeruptorin B], the “Sensitivity of MCF-7/ADR cells to Adr” value in series [1] is “significantly increased”. In addition, in series [2], the negative logarithm of the Kd (pKd) was 6.27 and the Rmax is on record as 3.498 RU. Moreover, the “Effect on ER of Rh123 / P-gp function (in words)” value in series [5] is listed as “significantly reduce the ER of Rh123”. In addition, the “Screening outcome … to P-gp” value in series [4] is “could bind to P-gp”.

In the case of `COc1ccc2cc1Oc1ccc(cc1)C[C@H]1c3cc(c(OC)cc3CCN1C)Oc1c(OC)c(OC)cc3c1[C@H](C2)N(C)CC3` [Tetrandrine], the “Sensitivity of MCF-7/ADR cells to Adr” value in series [1] is reported as “significantly increased”. In series [2], the Rmax is 11.24 RU. The “Screening outcome … to P-gp” value in series [4] is recorded as “could bind to P-gp”. Moreover, the negative-log Kd (pKd) in series [3] was 3.66.

`C/C=C/C[C@@H](C)C(=O)[C@H]1C(=O)N[C@@H](C(C)C)C(=O)N(C)CC(=O)N(C)[C@@H](CC(C)C)C(=O)N[C@@H](C(C)C)C(=O)N(C)[C@@H](CC(C)C)C(=O)N[C@@H](C)C(=O)N[C@H](C)C(=O)N(C)[C@@H](CC(C)C)C(=O)N(C)[C@@H](CC(C)C)C(=O)N(C)[C@@H](C(C)C)C(=O)N1C` [Valspodar, valspodar, reference compound]: in series [1], the “Sensitivity of MCF-7/ADR cells to Adr” value is listed as “significantly increased”.
